# Measured values from different studies.
# Each line is one published result; the experiments were not run side by side.
# CSF1R: Macrophage colony-stimulating factor 1 receptor (CSF1R, Homo sapiens, UniProt P07333)
# CSF1R Y969C: Macrophage colony-stimulating factor 1 receptor (CSF1R, Homo sapiens, UniProt P07333, Y969C)
# CSF1R autoinhibited: Macrophage colony-stimulating factor 1 receptor, autoinhibited (CSF1R, Homo sapiens, UniProt P07333)
SMILES,target,observed,mode,method,concentration,endpoint,result
O=C(N1CCS(=O)(=O)CC1)N1C[C@H](c2ccc(OC(F)(F)F)cc2)C[C@H](c2nc(C3CC3)no2)C1,CSF1R,cell-free assay,,competition with immobilised ligand,1 µM,remaining binding,100%
CCN(CC)c1ccc(C2=NNC(=O)CC2C)cc1[N+](=O)[O-] (stereo not shown),CSF1R,enzyme activity,inhibitor,,10 µM,remaining activity,114%
CNC(=O)c1cc2c(Oc3ccc(NC(=O)C4(C(=O)Nc5ccc(F)cc5)CC4)cc3)ccnc2cc1OC,CSF1R Y969C,enzyme activity,inhibitor,radiometric,1 µM,inhibition,77%
CCN(CC)CCNC(=O)c1c(C)[nH]c(/C=C2\C(=O)Nc3ccc(F)cc32)c1C,CSF1R,cell-free assay,,,0.3 µM,inhibition,98%
N#CCCc1ccc2c(c1)-c1[nH]c3ccc([N+](=O)[O-])cc3c1CC(=O)N2,CSF1R,cell-free assay,,,0.5 µM,remaining signal,43.4%
COc1cc2nccc(Oc3ccc(NC(=O)c4c5n(n(-c6ccc(F)cc6)c4=O)CCCC5)cc3)c2cc1OC,CSF1R,enzyme activity,inhibitor,,0.1 µM,inhibition,38%
CCCOc1ccc(OC)c(F)c1C(=O)c1ccc(C(=O)N[C@@H]2CNC[C@H]2NC(=O)c2ccc3[nH]ncc3c2)cc1,CSF1R Y969C,enzyme activity,inhibitor,,10 µM,remaining activity,57%
CCCCN(CCCC)C(=O)CN1C[C@@H](c2cc(OC)c3c(c2)OCO3)[C@H](C(=O)O)[C@H]1CC(C)(C)CCC,CSF1R autoinhibited,cell-free assay,,competition with immobilised ligand,1 µM,remaining binding,100%
CC(C)(O)[C@H]1CC[C@H](Nc2ccc3ncc(-c4cccc(C(F)(F)F)c4)n3n2)CC1,CSF1R,enzyme activity,inhibitor,,1 µM,remaining activity,89.7%
O=C1Nc2ccc(Cl)cc2C1=Cc1cc(Cl)c(O)c(Cl)c1,CSF1R,cell-free assay,,,0.5 µM,remaining signal,77.9%
O=C(CSc1nc2nccnc2c(=O)n1CCc1ccccc1)Nc1nccs1,CSF1R,enzyme activity,inhibitor,,10 µM,inhibition,13%
Cc1cnc(NC2CCOCC2)nc1-n1cnc(C(=O)NC(CN)c2cc(F)cc(Cl)c2)c1 (stereo not shown),CSF1R Y969C,enzyme activity,inhibitor,radiometric,1 µM,remaining activity,101%
Oc1cccc(-c2nc(N3CCOCC3)c3oc4ncccc4c3n2)c1,CSF1R,cell-free assay,,,0.5 µM,remaining signal,108%
CN(CCCC(F)(F)F)c1nccc(-c2cnn3ncccc23)n1,CSF1R autoinhibited,binding,,,1 µM,remaining binding,100%
COc1ccc2cc(OCC3(C(=O)O)CN(C(=O)c4ccc(F)cc4)C3)ccc2c1,CSF1R,cell-free assay,,competition with immobilised ligand,1 µM,remaining binding,100%
N[C@@H]1CCN(c2nccc(-c3cnn4ncccc34)n2)C1,CSF1R,binding,,,1 µM,remaining binding,100%
Cc1ccc(NC(=O)c2ccc(C)c(C(F)(F)F)c2)cc1C#Cc1nn(C2CCC(O)CC2)c2ncnc(N)c12 (stereo not shown),CSF1R Y969C,cell-free assay,,,10 µM,remaining signal,13%
CCCOc1ccc([C@H]2[C@H](C(=O)O)[C@@H](c3ccc4c(c3)OCO4)CN2CC(=O)Nc2c(CC)cccc2CC)cc1,CSF1R autoinhibited,cell-free assay,,competition with immobilised ligand,1 µM,remaining binding,61%
Cc1cc(NC(=O)c2cccc3cc(-c4cccc5[nH]nc(N)c45)ccc23)ccc1F,CSF1R,enzyme activity,inhibitor,,0.1 µM,activity vs control,7%
O=C(Nc1cnn(-c2csc(C(=O)NC3COC3)c2)c1)Nc1c(F)cccc1Cl,CSF1R,enzyme activity,inhibitor,,5 µM,remaining activity,98.9%
C[C@@H]1CCN(c2nccc(-c3cnn4ncccc34)n2)C1,CSF1R autoinhibited,binding,,,1 µM,remaining binding,78%
CC(C)(C)c1nc2c(s1)c1nc(N)ncc1c1ccc(NS(=O)(=O)c3c(F)cccc3F)c(F)c12,CSF1R,enzyme activity,inhibitor,radiometric,1 µM,remaining activity,109%
C=CC(=O)Nc1cc(Nc2nccc(Nc3cc(Cl)c(F)cc3C(C)(C)O)n2)c(OC)cc1N1CC[C@@H](N(C)C)C1,CSF1R,enzyme activity,inhibitor,,1 µM,inhibition,13%
CN(c1nccc(-c2cnn3ncccc23)n1)C1CC1,CSF1R,binding,,,1 µM,remaining binding,88%
COc1cc2ncnc(Nc3ccc(Oc4ccccc4)c(C)c3C)c2cc1OC,CSF1R,enzyme activity,inhibitor,,1 µM,inhibition,8%
Cc1c(NC(=O)c2cc(C(N)=O)nc3cc(F)ccc23)c(C(F)(F)F)nn1Cc1ccc(C#N)cc1,CSF1R,cell-free assay,,competition with immobilised ligand,1 µM,remaining binding,83%
COc1ccnn2ncc(-c3ccnc(N(C)C)n3)c12,CSF1R autoinhibited,binding,,,1 µM,remaining binding,91%
C[C@@H]1CN(c2cc(-c3nn(C)c4ccc(OC5(C)CC5)cc34)ncn2)C[C@H](C)O1,CSF1R autoinhibited,cell-free assay,,competition with immobilised ligand,1 µM,remaining binding,55%
Nc1ncnc2occ(-c3ccc(NC(=O)Nc4cc(C(F)(F)F)ccc4F)cc3)c12,CSF1R autoinhibited,cell-free assay,,,20 µM,remaining signal,0.95%
c1ccc(-c2n[nH]c3c2oc2ccccc23)cc1,CSF1R,cell-free assay,,,0.5 µM,remaining signal,78.1%
CCOC(=O)c1cc2cc(-c3cc(C(=O)NCc4ccc(C(=O)O)cc4)nn3C)ccc2[nH]1,CSF1R autoinhibited,cell-free assay,,competition with immobilised ligand,0.1 µM,remaining binding,94%
CN(C)C1CCN(CC#Cc2nn(C3CCCC3)c3nc(NCc4ccccc4)ncc23)C1 (stereo not shown),CSF1R,enzyme activity,inhibitor,FRET,10 µM,inhibition,107%
CN(C(=O)c1ccccc1)c1cc(N(C)c2ccc3c(c2)CCc2ccc(C(=O)NCCN4CCOCC4)cc2C3=O)ccc1F,CSF1R,cell-free assay,,competition with immobilised ligand,1 µM,remaining binding,98%
CCCS(=O)(=O)Nc1ccc(F)c(C(=O)c2c[nH]c3ncc(-c4ccc(Cl)cc4)cc23)c1F,CSF1R,enzyme activity,inhibitor,,1 µM,inhibition,< 20%
